Measured values as given in ChEMBL document CHEMBL3526029, “Disposition and metabolism of GSK2251052 in humans: a novel boron-containing antibiotic” (Drug Metab Dispos, 2013).

How the values were obtained:
Blood [1] = assay: AUC (0 to t) in healthy human whole blood assessed as radioactivity at 1500 mg, iv infusion for 1 hr as single dose; format: ADME, organism-based; settings: in vivo
Procedure, shortened: (§1)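 Six fasted healthy men received 1500 mg [14C]GSK2251052 as a 1-h i.v. infusion. Blood and plasma were sampled from predose to 336 h after infusion start. Radioactivity was counted by LSC; plasma below 870 ng eq/ml was reanalysed by accelerator MS, with predose background subtracted. Noncompartmental analysis used actual sampling times, linear-up/log-down trapezoids and CL = dose/AUC(0-∞).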

Blood [2] = assay: Clearance in healthy human whole blood assessed as radioactivity at 1500 mg, iv infusion for 1 hr as single dose; format: ADME, organism-based; settings: in vivo; procedure, shortened: as §1
[3] = Drug recovery in healthy human urine at 1500 mg, iv infusion for 1 hr as single dose after 48 hrs; format: ADME, organism-based; settings: read-out: Drug recovery
[4] = Drug recovery in healthy human urine at 1500 mg, iv infusion for 1 hr as single dose after 72 hrs; format: ADME, organism-based; settings: read-out: Drug recovery
[5] = Drug recovery in healthy human urine at 1500 mg, iv infusion for 1 hr as single dose after 96 hrs; format: ADME, organism-based; settings: read-out: Drug recovery
[6] = Drug recovery in healthy human urine at 1500 mg, iv infusion for 1 hr as single dose after 144 hrs; format: ADME, organism-based; settings: read-out: Drug recovery
[7] = Drug metabolism in cynomolgus monkey liver S9 fraction assessed as (S)-3-(3-(aminomethyl)-1-hydroxy-1,3-dihydrobenzo[c][1,2]oxaborol-7-yloxy)propanoicacid formation at 50 to 500 uM after 3 hrs by liquid scintillation counting in presence of NADPH regeneration system; format: ADME, subcellular, Macaca fascicularis; settings: s9, 3 h
[8] = Drug recovery in healthy human feces at 1500 mg, iv infusion for 1 hr as single dose after 216 hrs; format: ADME, organism-based; settings: faeces, read-out: Drug recovery
[9] = Drug recovery in healthy human feces at 1500 mg, iv infusion for 1 hr as single dose after 240 hrs; format: ADME, organism-based; settings: faeces, read-out: Drug recovery
[10] = Drug recovery in healthy human feces at 1500 mg, iv infusion for 1 hr as single dose after 264 hrs; format: ADME, organism-based; settings: faeces, read-out: Drug recovery
Plasma = assay: AUC (0 to infinity) in healthy human plasma assessed as radioactivity at 1500 mg, iv infusion for 1 hr as single dose; format: ADME, organism-based; set-up: dose 1500 mg, time infinity, route intravenous; settings: in vivo; procedure, shortened: as §1
[11] = Drug recovery in healthy human feces at 1500 mg, iv infusion for 1 hr as single dose after 288 hrs; format: ADME, organism-based; settings: faeces, read-out: Drug recovery
[12] = Total drug recovery in healthy human at 1500 mg, iv infusion for 1 hr as single dose after 24 hrs; format: ADME, organism-based; settings: in vivo, read-out: Drug recovery
Procedure, shortened: (§2)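 Six healthy adult males, fasted ≥10 h, got one 1500 mg [14C]GSK2251052 dose ([…], 0.56 MBq) as a constant-rate 1-h IV infusion in 0.9% NaCl. Urine was collected at 0–6, 6–12 and 12–24 h, then in 24-h blocks to 336 h; feces in 24-h blocks. Urine was counted directly by LSC; feces were homogenized and combusted in duplicate before LSC. Cumulative recovery is given as mean % of dose.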

[13] = Total drug recovery in healthy human at 1500 mg, iv infusion for 1 hr as single dose after 96 hrs; format: ADME, organism-based; settings: in vivo, read-out: Drug recovery; procedure, shortened: as §2
[14] = Total drug recovery in healthy human at 1500 mg, iv infusion for 1 hr as single dose after 168 hrs; format: ADME, organism-based; settings: in vivo, read-out: Drug recovery
[15] = Total drug recovery in healthy human at 1500 mg, iv infusion for 1 hr as single dose after 216 hrs; format: ADME, organism-based; settings: in vivo, read-out: Drug recovery; procedure, shortened: as §2
[16] = Total drug recovery in healthy human at 1500 mg, iv infusion for 1 hr as single dose after 288 hrs; format: ADME, organism-based; settings: in vivo, read-out: Drug recovery; procedure, shortened: as §2
Homo sapiens [17] = assay: Toxicity in healthy human assessed as mortality at 1500 mg, iv infusion for 1 hr as single dose; format: organism-based; settings: in vivo
Procedure, shortened: (§3)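 Single-center, open-label phase I study in six healthy adult males, fasted ≥10 h. Each got one 1500 mg [14C]GSK2251052 dose as a constant-rate 1-h IV infusion. Safety was monitored throughout, with follow-up for at least 336 h after dosing.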

Homo sapiens [18] = assay: Toxicity in healthy human assessed as serious adverse events at 1500 mg, iv infusion for 1 hr as single dose; format: organism-based; settings: in vivo; procedure, shortened: as §3
[19] = Drug metabolism in healthy human urine assessed as 3-(3-(2-amino-1-hydroxyethyl)-2-hydroxyphenoxy)propanoic acid formation at 1500 mg, iv infusion for 1 hr as single dose by mass spectrometry; format: ADME, organism-based; settings: in vivo
Procedure, shortened: (§4)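 Urine was collected through 336 h after a 1500 mg [14C] i.v. 1-h infusion to six men. Samples were pooled by weight (0–120 h per subject; 120–336 h composite) and centrifuged. Profiling used HPLC (Atlantis T3, ammonium acetate pH 4.5/methanol, 30°C) with fraction radioactivity counting. Identity came from Orbitrap positive-ion accurate mass. Values were given as % dose, corrected for recovery.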

[20] = Drug metabolism in healthy human urine assessed as (S)-3-(3-(acetamidomethyl)-1-hydroxy-1,3-dihydrobenzo[c][1,2]oxaborol-7-yloxy)propanoicacid formation at 1500 mg, iv infusion for 1 hr as single dose by mass spectrometry; format: ADME, organism-based; settings: in vivo; procedure, shortened: as §4
[21] = Drug recovery in healthy human feces assessed as total radioactivity at 1500 mg, iv infusion for 1 hr as single dose after 120 to 336 hrs by HPLC method; format: ADME, organism-based; settings: in vivo, in the assay text read “0 to 120 hrs” for “120 to 336 hrs”
Procedure, shortened: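 Feces were collected at 24-h intervals through 336 h after a 1500 mg [14C] i.v. 1-h infusion. Samples were homogenised with water and duplicate aliquots combusted for LSC. For profiling, 0–120 h pools were extracted twice with acetonitrile:methanol:water:formic acid, reconstituted, and analysed by radio-HPLC. Values were reported as % dose.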

[22] = Drug metabolism in cynomolgus monkey lung S9 fraction assessed as (S)-3-(3-(aminomethyl)-1-hydroxy-1,3-dihydrobenzo[c][1,2]oxaborol-7-yloxy)propanoicacid formation at 50 to 500 uM after 3 hrs by liquid scintillation counting in presence of NADPH regeneration system; format: ADME, Macaca fascicularis; settings: s9, 3 h
Liver microsome = assay: Drug metabolism in human liver microsomes assessed as (S)-3-(3-(aminomethyl)-1-hydroxy-1,3-dihydrobenzo[c][1,2]oxaborol-7-yloxy)propanoicacid formation at 50 to 500 uM after 3 hrs by liquid scintillation counting in presence of NADPH regeneration system; format: ADME
[23] = Drug metabolism in cynomolgus monkey kidney S9 fraction assessed as (S)-3-(3-(aminomethyl)-1-hydroxy-1,3-dihydrobenzo[c][1,2]oxaborol-7-yloxy)propanoicacid formation at 50 to 500 uM after 3 hrs by liquid scintillation counting in presence of NAD+; format: ADME, Macaca fascicularis; settings: s9, 3 h
Procedure, shortened: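 [14C]GSK2251052 was incubated in triplicate for 1 or 3 h at 37°C with 4 mg/ml S9 (monkey liver, lung or kidney; human liver), liver cytosol or liver microsomes and 7.5 mM NAD+. Buffer was pyrophosphate at pH 7.4, 8.4 or 8.8. Controls lacked cofactor or enzyme. Reactions were quenched with acetonitrile, counted by LSC, and pooled for radio-HPLC.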

[24] = Drug recovery in healthy human urine at 1500 mg, iv infusion for 1 hr as single dose after 264 hrs; format: ADME, organism-based; settings: read-out: Drug recovery
[25] = Drug recovery in healthy human urine at 1500 mg, iv infusion for 1 hr as single dose after 288 hrs; format: ADME, organism-based; settings: read-out: Drug recovery
[26] = Drug recovery in healthy human feces at 1500 mg, iv infusion for 1 hr as single dose after 24 hrs; format: ADME, organism-based; settings: read-out: Drug recovery

AUCt (Blood [1]): 141 µg·h/mL
CL (Blood [2]): 7.79 L/h
dose excreted at 48 h [3]: 69.2%
dose excreted at 72 h [4]: 76.9%
dose excreted at 96 h [5]: 81.1%
dose excreted at 144 h [6]: 85.1%
Drug metabolism [7]: metabolite_not_detected
dose excreted at 216 h [8]: 7.6%
dose excreted at 240 h [9]: 7.6%
dose excreted at 264 h [10]: 7.6%
AUC (Plasma): 195 µg·h/mL
dose excreted at 288 h [11]: 7.6%
dose excreted at 24 h [12]: 51.3%
dose excreted at 96 h [13]: 87.5%
dose excreted at 168 h [14]: 94%
dose excreted at 216 h [15]: 95.8%
dose excreted at 288 h [16]: 97.4%
Drug recovery [19]: metabolite_detected
Drug recovery [20]: metabolite_detected
Drug recovery [21]: 6%
Drug metabolism [22]: metabolite_not_detected
Drug metabolism (Liver microsome): metabolite_not_detected
Drug metabolism [23]: metabolite_not_detected
dose excreted at 264 h [24]: 89.3%
dose excreted at 288 h [25]: 89.8%
dose excreted at 24 h [26]: 0.1%
SMILES: Cl.N[14CH2][C@H]1OB(O)c2c(OCCCO)cccc21
Activity (Homo sapiens [17]): Non-toxic
Activity (Homo sapiens [18]): Non-toxic
